In ChEMBL document CHEMBL1138661, “Design, synthesis, and structure-activity relationship studies of 3,4,6-triphenylpyran-2-ones as selective cyclooxygenase-2 inhibitors” (J Med Chem, 2004):

Assays:
[1] = biological target: T1, Prostaglandin G/H synthase 1 (Ovis aries, UniProt P05979); assay: Inhibition of ovine Prostaglandin G/H synthase 1
T1 sequence (P05979 whole entry): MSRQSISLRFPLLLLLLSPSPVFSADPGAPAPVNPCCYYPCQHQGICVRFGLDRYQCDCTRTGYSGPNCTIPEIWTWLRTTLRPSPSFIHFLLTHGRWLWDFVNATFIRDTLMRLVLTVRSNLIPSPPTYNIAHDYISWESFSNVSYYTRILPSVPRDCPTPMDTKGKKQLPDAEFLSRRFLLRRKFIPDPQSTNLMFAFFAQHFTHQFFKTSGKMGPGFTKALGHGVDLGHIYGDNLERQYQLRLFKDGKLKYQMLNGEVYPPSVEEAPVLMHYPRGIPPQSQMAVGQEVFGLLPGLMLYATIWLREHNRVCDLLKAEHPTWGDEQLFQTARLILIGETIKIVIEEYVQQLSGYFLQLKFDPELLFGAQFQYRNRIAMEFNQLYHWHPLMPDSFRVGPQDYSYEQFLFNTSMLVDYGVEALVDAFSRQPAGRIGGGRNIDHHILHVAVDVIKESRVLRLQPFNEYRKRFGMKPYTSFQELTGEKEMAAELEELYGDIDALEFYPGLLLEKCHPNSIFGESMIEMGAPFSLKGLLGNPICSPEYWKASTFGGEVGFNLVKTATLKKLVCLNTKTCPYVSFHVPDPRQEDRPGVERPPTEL
Outline: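 Ovine COX-1 with heme in 0.1 M Tris-HCl pH 8.0, 5 mM EDTA, 2 mM phenol. Test drug from DMSO stock at 0.001–100 μM final, preincubated 5 min at 37 °C. Arachidonic acid added, stopped with 1 M HCl after 2 min. IC50 from concentration–inhibition curve, duplicate determinations.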

[2] = species on record: Rattus norvegicus; assay: Percent inhibition of analgesic activity in a rat model 4% NaCl-induced abdominal constriction assay at 60 min; type: functional, Abdomen
Outline: (§1)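 Male Sprague-Dawley rats given test compound orally at 5 mg/kg. Writhing (abdominal constriction) induced by 4% NaCl. Inhibition of writhing scored at 30 or 60 min after dosing. Mean ± SEM, n = 4-6.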

[3] = species on record: Rattus norvegicus; assay: Percent inhibition of analgesic activity in a rat model 4% NaCl-induced abdominal constriction assay at 30 min; type: functional, Abdomen; outline: as §1
[4] = biological target: T2, Prostaglandin G/H synthase 2 (Rattus norvegicus) (UniProt P35355)
T2 sequence (whole entry): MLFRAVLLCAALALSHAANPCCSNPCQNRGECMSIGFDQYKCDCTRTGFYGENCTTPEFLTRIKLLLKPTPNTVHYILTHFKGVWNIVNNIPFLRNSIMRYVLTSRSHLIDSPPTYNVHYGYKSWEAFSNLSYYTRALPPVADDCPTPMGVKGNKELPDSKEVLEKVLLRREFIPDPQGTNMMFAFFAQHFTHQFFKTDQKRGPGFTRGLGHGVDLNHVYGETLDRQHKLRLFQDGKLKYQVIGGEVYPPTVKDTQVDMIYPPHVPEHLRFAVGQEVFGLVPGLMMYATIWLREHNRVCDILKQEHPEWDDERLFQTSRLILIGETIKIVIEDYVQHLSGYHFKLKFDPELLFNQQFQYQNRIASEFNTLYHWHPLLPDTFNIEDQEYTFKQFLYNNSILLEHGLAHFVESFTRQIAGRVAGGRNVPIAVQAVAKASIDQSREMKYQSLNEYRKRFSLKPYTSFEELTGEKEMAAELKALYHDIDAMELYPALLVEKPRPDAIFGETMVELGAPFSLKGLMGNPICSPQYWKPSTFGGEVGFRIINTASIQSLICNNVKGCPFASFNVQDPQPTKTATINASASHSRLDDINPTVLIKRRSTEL

SMILES | IC50 [1] [µM] | ID50 [4] [mg/kg] | Inhibition [2] [%] | Inhibition [3] [%]
CS(=O)(=O)c1ccc(-c2c(-c3ccccc3)cc(-c3ccc(C(F)(F)F)cc3)oc2=O)cc1 | > 100 |  |  | 
CCc1ccc(-c2cc(-c3ccccc3)c(-c3ccc(S(C)(=O)=O)cc3)c(=O)o2)cc1 | > 100 |  |  | 
CSc1ccc(-c2cc(-c3ccc(F)cc3)c(-c3ccc(S(C)(=O)=O)cc3)c(=O)o2)cc1 | > 100 |  |  | 
CS(=O)(=O)c1ccc(-c2c(-c3ccccc3)cc(-c3ccccc3)oc2=O)cc1 | > 100 |  |  | 
CS(=O)(=O)c1ccc(-c2cc(-c3ccccc3)oc(=O)c2-c2ccccc2)cc1 | > 100 |  |  | 
Cc1ccc(-c2cc(C(F)(F)F)nn2-c2ccc(S(N)(=O)=O)cc2)cc1 [CELECOXIB] |  |  |  | 69.33
COc1ccc(-c2cc(-c3ccccc3)c(-c3ccc(N=[N+]=[N-])cc3)c(=O)o2)cc1 | > 100 | 5.6 | 55.5 | 47.2
COc1ccc(-c2cc(-c3ccccc3)c(-c3ccc(S(C)(=O)=O)cc3)c(=O)o2)cc1 | > 100 | 19.2 | 69 | 37.5
CS(=O)(=O)c1ccc(-c2c(-c3ccccc3)cc(-c3ccc(F)cc3)oc2=O)cc1 | > 100 |  |  | 
CS(=O)(=O)c1ccc(-c2cc(-c3ccccc3)c(-c3ccccc3)c(=O)o2)cc1 | > 100 |  |  | 
Cc1ccc(-c2cc(-c3ccc(S(C)(=O)=O)cc3)c(-c3ccccc3)c(=O)o2)cc1 | > 100 |  |  | 
CCc1ccc(-c2cc(-c3ccc(S(C)(=O)=O)cc3)c(-c3ccccc3)c(=O)o2)cc1 | > 100 |  |  | 
CS(=O)(=O)c1ccc(-c2cc(-c3ccccc3)oc(=O)c2-c2ccncc2)cc1 | > 100 |  |  | 
CS(=O)(=O)c1ccc(-c2c(-c3ccccc3)cc(-c3ccc([N+](=O)[O-])cc3)oc2=O)cc1 | > 100 |  |  | 
CCOc1ccc(-c2cc(-c3ccccc3)c(-c3ccc(N=[N+]=[N-])cc3)c(=O)o2)cc1 | > 100 |  |  | 
CCOc1ccc(-c2cc(-c3ccccc3)c(-c3ccc(S(C)(=O)=O)cc3)c(=O)o2)cc1 | > 100 | 5.6 | 75 | 58.3
Cc1ccc(-c2cc(-c3ccccc3)c(-c3ccc(S(C)(=O)=O)cc3)c(=O)o2)cc1 | > 100 |  |  | 

Further lines, with some results ahead:

IC50 [1] [µM] | ID50 [4] [mg/kg] | SMILES | Inhibition [2] [%] | Inhibition [3] [%]
> 100 |  | CS(=O)(=O)c1ccc(-c2c(-c3ccccc3)cc(-c3ccc(O)cc3)oc2=O)cc1 |  | 
> 100 | 21.4 | COc1ccc(-c2cc(-c3ccc(S(C)(=O)=O)cc3)c(-c3ccncc3)c(=O)o2)cc1 | 55 | 58.3
30 |  | CSc1ccc(-c2cc(-c3ccccc3)c(-c3ccc(N=[N+]=[N-])cc3)c(=O)o2)cc1 |  | 
0.44 |  | COc1ccc(-c2cc(-c3cccnc3)c(-c3ccc(S(C)(=O)=O)cc3)c(=O)o2)cc1 |  | 
0.15 |  | COc1ccc(-c2cc(-c3ccc(S(C)(=O)=O)cc3)c(-c3cccnc3)c(=O)o2)cc1 |  | 
31.2 |  | CSc1ccc(-c2cc(-c3ccc(S(C)(=O)=O)cc3)c(-c3ccccc3)c(=O)o2)cc1 |  | 
20 |  | COc1ccc(-c2cc(-c3ccc(F)cc3)c(-c3ccc(S(C)(=O)=O)cc3)c(=O)o2)cc1 |  | 
31.6 |  | CCOc1ccc(-c2cc(-c3ccc(S(C)(=O)=O)cc3)c(-c3ccccc3)c(=O)o2)cc1 |  | 
11 |  | CS(=O)(=O)c1ccc(-c2cc(-c3ccc(F)cc3)oc(=O)c2-c2ccccc2)cc1 |  | 
37.7 | 7.9 | CSc1ccc(-c2cc(-c3ccccc3)c(-c3ccc(S(C)(=O)=O)cc3)c(=O)o2)cc1 | 64.7 | 72
25.3 |  | CS(=O)(=O)c1ccc(-c2cc(-c3ccc(C(F)(F)F)cc3)oc(=O)c2-c2ccccc2)cc1 |  | 
3.2 |  | CCOc1ccc(-c2cc(-c3ccc(F)cc3)c(-c3ccc(S(C)(=O)=O)cc3)c(=O)o2)cc1 |  | 
32.5 |  | CS(=O)(=O)c1ccc(-c2c(-c3ccccc3)cc(-c3ccc(N)cc3)oc2=O)cc1 |  | 
3.2 |  | CS(=O)(=O)c1ccc(-c2cc(-c3ccccc3)oc(=O)c2-c2cccnc2)cc1 |  | 
3 |  | CS(=O)(=O)c1ccc(-c2c(-c3cccnc3)cc(-c3ccccc3)oc2=O)cc1 |  | 
1.07 |  | CCOc1ccc(-c2cc(-c3ccc(S(C)(=O)=O)cc3)c(-c3ccc(F)cc3)c(=O)o2)cc1 |  | 
10.7 |  | COc1ccc(-c2cc(-c3ccc(S(C)(=O)=O)cc3)c(-c3ccc(F)cc3)c(=O)o2)cc1 |  | 
31.5 |  | COc1ccc(-c2cc(-c3ccc(S(C)(=O)=O)cc3)c(-c3ccccc3)c(=O)o2)cc1 |  | 
